Test results reported in ChEMBL document CHEMBL5653631, “A Potent and Selective ULK1 Inhibitor Suppresses Autophagy and Sensitizes Cancer Cells to Nutrient Stress” (iScience, 2018).
One block for each compound: values may come before it.

Columns and labels:
[1] = target: Ribosomal protein S6 kinase alpha-4 (Homo sapiens) (UniProt O75676); test: Inhibition of human recombinant MSK2 at 500 nM related to control ULK1
[2] = target: Tyrosine-protein kinase receptor UFO (Homo sapiens) (UniProt P30530); test: Inhibition of human recombinant AXL at 500 nM in presence of ATP by radiometric assay relative to control
Method in brief: (§1)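 Panel of 327 recombinant human kinases, each assayed in vitro by radiometric activity assay in duplicate at a single inhibitor concentration per compound, chosen with reference to its ULK1 inhibition. Activity remaining was expressed as percent of vehicle control, and percent inhibition was calculated as 100 minus percent activity remaining.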

[3] = target: T1, Ephrin type-A receptor 1 (Homo sapiens) (UniProt P21709); test: Inhibition of human recombinant EphA1 at 500 nM related to control ULK1
T1 sequence (whole entry): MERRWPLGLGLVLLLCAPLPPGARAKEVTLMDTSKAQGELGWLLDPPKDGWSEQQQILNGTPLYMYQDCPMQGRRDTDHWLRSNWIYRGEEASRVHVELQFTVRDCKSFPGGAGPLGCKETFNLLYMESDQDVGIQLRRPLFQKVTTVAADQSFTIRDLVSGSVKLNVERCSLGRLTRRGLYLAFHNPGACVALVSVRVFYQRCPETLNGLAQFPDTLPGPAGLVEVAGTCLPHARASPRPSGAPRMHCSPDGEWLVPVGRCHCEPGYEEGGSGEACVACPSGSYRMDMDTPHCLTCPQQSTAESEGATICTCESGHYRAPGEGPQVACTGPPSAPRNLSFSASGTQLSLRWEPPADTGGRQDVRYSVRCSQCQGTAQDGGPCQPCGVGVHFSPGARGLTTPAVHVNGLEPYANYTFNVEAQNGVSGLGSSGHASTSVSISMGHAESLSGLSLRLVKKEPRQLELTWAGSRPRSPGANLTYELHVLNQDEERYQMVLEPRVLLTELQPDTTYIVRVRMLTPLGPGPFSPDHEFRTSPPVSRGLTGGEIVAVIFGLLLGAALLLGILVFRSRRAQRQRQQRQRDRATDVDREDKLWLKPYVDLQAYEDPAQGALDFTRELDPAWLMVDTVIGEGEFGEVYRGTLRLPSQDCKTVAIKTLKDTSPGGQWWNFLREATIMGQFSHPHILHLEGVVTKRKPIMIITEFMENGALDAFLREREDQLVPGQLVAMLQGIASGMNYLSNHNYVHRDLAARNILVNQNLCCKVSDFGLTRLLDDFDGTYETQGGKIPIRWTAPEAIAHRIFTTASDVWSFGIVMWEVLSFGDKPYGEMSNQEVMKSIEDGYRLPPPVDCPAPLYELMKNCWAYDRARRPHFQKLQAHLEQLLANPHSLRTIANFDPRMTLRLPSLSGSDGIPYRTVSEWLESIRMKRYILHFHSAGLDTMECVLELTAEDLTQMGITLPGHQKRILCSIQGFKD

[4] = target: T2, Mitogen-activated protein kinase kinase kinase 3 (Homo sapiens) (UniProt Q99759); test: Inhibition of human recombinant MAP3K3 at 500 nM in presence of ATP by radiometric assay relative to control
T2 sequence (whole entry): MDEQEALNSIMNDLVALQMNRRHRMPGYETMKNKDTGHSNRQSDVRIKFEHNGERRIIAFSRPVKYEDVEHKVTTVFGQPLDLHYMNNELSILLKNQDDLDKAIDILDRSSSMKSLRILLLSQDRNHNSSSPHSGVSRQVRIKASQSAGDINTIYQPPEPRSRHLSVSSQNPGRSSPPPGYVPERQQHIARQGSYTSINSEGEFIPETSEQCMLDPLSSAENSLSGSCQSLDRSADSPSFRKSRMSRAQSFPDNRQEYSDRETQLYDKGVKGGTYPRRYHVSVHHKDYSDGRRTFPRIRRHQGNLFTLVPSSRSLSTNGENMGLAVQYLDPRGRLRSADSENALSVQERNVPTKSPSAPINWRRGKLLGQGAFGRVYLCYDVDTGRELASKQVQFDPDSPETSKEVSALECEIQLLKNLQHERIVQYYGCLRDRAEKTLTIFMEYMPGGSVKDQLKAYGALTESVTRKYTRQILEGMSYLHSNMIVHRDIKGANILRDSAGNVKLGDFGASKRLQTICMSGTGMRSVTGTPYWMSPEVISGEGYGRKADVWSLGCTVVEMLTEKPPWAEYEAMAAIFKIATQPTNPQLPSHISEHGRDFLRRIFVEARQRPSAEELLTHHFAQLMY

[5] = target: Serine/threonine-protein kinase tousled-like 2 (Homo sapiens) (UniProt Q86UE8); test: Inhibition of human recombinant TLK2 at 40 nM related to control ULK1
[6] = target: PAS domain-containing serine/threonine-protein kinase (Homo sapiens) (UniProt Q96RG2); test: Inhibition of human recombinant PASK at 40 nM in presence of ATP by radiometric assay relative to control
[7] = target: Activin receptor type-1-like (Homo sapiens) (UniProt P37023); test: Inhibition of human recombinant ALK1 at 15 nM in presence of ATP by radiometric assay relative to control; method in brief: as §1
[8] = target: Cyclin-dependent kinase 7 (Homo sapiens) (UniProt P50613); test: Inhibition of human recombinant CDK7 at 15 nM in presence of ATP by radiometric assay relative to control
[9] = target: Tyrosine-protein kinase JAK2 (Homo sapiens) (UniProt O60674); test: Inhibition of human recombinant JAK2 at 15 nM related to control ULK1
[10] = target: Tyrosine-protein kinase Fgr (Homo sapiens) (UniProt P09769); test: Inhibition of human recombinant FGR at 15 nM related to control ULK1
[11] = target: Serine/threonine-protein kinase SBK1 (Homo sapiens) (UniProt Q52WX2); test: Inhibition of human recombinant SBK1 at 15 nM related to control ULK1
[12] = target: Interferon-induced, double-stranded RNA-activated protein kinase (Homo sapiens) (UniProt P19525); test: Inhibition of human recombinant PKR at 15 nM in presence of ATP by radiometric assay relative to control
[13] = target: Serine/threonine-protein kinase PAK 2 (Homo sapiens) (UniProt Q13177); test: Inhibition of human recombinant PAK2 at 15 nM related to control ULK1
Chain of Serine/threonine-protein kinase PAK 2 (Homo sapiens) (Q13177 whole entry): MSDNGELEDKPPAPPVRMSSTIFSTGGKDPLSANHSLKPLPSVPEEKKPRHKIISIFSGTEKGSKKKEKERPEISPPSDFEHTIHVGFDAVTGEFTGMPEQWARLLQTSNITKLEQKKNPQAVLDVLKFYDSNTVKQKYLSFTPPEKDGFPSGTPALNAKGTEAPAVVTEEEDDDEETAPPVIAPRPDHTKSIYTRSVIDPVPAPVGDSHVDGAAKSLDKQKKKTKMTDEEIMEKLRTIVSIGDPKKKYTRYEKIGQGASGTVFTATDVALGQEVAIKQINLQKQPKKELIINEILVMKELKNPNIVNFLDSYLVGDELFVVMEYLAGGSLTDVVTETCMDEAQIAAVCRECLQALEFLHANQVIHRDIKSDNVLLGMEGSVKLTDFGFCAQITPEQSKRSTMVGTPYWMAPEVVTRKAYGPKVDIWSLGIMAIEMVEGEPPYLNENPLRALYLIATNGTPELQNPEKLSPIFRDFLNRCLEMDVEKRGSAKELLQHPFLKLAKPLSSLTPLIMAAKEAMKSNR

Chain of PAS domain-containing serine/threonine-protein kinase (Homo sapiens) (Q96RG2 whole entry, the tested form may be a part): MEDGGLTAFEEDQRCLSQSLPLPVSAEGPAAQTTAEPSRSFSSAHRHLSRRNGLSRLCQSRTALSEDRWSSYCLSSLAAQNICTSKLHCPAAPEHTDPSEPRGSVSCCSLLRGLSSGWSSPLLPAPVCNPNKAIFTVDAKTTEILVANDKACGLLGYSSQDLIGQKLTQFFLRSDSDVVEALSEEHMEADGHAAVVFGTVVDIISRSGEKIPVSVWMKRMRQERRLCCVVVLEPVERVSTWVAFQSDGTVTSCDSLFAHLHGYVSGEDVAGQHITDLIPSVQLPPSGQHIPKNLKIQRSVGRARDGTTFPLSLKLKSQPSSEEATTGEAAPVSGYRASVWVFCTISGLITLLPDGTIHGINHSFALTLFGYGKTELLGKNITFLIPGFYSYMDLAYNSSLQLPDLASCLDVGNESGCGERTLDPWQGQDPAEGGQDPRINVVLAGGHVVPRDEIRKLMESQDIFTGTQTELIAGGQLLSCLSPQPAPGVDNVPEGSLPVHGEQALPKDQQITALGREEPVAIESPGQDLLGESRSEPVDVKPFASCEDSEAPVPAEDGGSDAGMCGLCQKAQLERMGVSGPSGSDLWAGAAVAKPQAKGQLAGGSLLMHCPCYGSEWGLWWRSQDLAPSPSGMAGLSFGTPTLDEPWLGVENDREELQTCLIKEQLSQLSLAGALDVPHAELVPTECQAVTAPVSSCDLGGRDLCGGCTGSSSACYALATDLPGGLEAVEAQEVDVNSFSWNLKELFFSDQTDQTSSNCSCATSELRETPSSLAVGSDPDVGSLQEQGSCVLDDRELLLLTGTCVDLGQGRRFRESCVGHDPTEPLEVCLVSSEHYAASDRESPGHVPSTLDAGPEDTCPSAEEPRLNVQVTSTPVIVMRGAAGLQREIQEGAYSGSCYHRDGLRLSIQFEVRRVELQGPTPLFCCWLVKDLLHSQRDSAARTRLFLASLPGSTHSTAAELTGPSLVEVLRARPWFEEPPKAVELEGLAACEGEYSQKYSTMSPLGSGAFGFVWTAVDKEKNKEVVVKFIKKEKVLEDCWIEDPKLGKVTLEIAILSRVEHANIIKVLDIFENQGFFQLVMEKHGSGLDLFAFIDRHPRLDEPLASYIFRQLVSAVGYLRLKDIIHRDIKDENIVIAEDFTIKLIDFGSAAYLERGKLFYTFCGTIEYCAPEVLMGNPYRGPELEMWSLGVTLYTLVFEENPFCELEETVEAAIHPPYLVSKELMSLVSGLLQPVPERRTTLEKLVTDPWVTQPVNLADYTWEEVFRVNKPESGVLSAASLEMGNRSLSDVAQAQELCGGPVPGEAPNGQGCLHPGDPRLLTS
Chain of Tyrosine-protein kinase JAK2 (Homo sapiens) (O60674 whole entry): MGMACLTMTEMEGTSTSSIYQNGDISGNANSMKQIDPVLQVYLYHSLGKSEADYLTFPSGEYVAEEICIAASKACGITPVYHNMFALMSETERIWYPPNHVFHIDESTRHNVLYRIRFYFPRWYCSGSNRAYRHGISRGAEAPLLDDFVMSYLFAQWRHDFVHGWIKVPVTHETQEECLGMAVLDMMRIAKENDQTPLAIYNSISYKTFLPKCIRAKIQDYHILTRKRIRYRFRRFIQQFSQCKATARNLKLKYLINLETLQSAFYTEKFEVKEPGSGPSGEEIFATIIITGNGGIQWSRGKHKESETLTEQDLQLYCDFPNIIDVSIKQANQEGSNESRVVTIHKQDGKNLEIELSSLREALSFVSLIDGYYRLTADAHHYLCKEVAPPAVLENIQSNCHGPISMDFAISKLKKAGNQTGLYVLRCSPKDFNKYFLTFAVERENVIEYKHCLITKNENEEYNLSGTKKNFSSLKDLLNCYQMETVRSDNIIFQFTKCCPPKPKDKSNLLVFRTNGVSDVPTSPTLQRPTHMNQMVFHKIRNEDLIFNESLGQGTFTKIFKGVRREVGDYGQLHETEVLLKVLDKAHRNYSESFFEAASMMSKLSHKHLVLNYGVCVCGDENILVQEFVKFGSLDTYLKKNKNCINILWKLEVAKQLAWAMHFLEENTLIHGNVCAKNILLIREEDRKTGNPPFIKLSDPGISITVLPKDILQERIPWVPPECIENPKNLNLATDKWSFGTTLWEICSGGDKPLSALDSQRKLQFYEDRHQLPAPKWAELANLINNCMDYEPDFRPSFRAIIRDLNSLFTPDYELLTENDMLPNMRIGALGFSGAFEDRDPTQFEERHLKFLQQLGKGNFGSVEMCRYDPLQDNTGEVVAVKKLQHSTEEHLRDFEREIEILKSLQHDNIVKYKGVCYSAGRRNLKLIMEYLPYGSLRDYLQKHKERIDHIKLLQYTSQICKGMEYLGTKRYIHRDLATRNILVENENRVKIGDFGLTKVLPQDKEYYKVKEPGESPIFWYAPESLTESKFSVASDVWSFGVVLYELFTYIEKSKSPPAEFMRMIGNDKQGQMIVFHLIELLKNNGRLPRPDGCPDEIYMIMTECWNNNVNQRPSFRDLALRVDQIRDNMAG
Chain of Tyrosine-protein kinase Fgr (Homo sapiens) (P09769 2-529 limits assumed): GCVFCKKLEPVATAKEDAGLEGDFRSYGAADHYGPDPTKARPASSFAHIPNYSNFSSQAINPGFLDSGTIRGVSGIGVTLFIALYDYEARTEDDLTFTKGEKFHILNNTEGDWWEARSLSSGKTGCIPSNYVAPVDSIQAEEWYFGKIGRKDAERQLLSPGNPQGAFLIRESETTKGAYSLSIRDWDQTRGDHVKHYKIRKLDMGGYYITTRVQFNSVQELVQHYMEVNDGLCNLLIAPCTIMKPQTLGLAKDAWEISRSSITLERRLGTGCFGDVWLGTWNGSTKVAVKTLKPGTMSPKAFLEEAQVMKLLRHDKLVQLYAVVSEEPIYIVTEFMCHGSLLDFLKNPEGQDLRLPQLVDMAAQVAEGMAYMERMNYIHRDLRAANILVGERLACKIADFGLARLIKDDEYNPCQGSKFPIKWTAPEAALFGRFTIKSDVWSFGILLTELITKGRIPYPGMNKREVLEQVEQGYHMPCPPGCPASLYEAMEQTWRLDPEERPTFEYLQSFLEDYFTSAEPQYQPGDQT
Chain of Activin receptor type-1-like (Homo sapiens) (P37023 whole entry): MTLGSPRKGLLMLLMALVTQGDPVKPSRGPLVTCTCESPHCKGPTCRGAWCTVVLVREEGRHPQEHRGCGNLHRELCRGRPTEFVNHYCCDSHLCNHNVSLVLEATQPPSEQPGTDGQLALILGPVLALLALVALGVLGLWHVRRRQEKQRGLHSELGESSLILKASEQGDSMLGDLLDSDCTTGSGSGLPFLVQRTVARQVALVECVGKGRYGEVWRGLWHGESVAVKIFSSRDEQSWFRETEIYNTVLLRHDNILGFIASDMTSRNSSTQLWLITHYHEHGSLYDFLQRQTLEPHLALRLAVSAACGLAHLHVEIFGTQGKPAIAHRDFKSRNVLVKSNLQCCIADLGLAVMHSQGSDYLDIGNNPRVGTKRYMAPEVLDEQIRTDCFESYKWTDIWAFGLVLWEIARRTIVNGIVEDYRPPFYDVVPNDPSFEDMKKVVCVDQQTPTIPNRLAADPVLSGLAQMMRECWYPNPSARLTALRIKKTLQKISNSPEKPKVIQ
Chain of Serine/threonine-protein kinase SBK1 (Homo sapiens) (Q52WX2 whole entry): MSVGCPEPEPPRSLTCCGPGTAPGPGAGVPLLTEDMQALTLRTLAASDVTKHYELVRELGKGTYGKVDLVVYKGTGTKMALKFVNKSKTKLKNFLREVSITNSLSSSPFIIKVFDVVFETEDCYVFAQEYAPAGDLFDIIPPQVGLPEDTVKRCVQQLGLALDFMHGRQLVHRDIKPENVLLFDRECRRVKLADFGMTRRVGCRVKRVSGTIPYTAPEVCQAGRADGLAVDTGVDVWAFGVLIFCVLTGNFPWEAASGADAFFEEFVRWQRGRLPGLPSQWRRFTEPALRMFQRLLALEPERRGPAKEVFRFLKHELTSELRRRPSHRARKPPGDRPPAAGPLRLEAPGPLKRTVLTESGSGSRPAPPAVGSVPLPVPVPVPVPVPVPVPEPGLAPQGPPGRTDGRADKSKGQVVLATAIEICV
Chain of Cyclin-dependent kinase 7 (Homo sapiens) (P50613 whole entry): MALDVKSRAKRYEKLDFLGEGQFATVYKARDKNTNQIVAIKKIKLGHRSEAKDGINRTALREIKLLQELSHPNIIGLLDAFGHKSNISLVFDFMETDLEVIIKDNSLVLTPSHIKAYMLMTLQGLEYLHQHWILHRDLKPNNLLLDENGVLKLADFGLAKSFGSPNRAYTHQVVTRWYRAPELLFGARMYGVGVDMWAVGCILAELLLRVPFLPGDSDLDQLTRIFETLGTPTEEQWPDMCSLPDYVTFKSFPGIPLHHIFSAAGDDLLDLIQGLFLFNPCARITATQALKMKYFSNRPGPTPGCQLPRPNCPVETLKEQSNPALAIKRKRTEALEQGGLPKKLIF

fold change (FC) [1]: 0
inhibition [2]: 5%
fold change (FC) [3]: 0.18
inhibition [4]: 0%
Structure (SMILES): CNC(=O)c1ccccc1Oc1nc(Nc2cc(OC)c(OC)c(OC)c2)ncc1Br

fold change (FC) [5]: 0
inhibition [6]: 12%
Structure (SMILES): O=C(N[C@@H](C1CC1)C(F)(F)F)c1cc(-c2cnn3cc(-c4ccc(F)cc4)cnc23)cs1

inhibition [7]: 7%
inhibition [8]: 16%
fold change (FC) [9]: 0.07
fold change (FC) [10]: 0.49
fold change (FC) [11]: 0.06
inhibition [12]: 2%
fold change (FC) [13]: 0
Structure (SMILES): CC(C)[C@H](NC(=O)c1cc(-c2cnn3cc(-c4ccc(OCCN5CCCCC5)cc4)cnc23)cs1)C(F)(F)F
